In data set [1] the target is T1, 3-dehydroquinate synthase (Escherichia coli K-12, UniProt P07639).
T1 sequence (P07639 whole entry): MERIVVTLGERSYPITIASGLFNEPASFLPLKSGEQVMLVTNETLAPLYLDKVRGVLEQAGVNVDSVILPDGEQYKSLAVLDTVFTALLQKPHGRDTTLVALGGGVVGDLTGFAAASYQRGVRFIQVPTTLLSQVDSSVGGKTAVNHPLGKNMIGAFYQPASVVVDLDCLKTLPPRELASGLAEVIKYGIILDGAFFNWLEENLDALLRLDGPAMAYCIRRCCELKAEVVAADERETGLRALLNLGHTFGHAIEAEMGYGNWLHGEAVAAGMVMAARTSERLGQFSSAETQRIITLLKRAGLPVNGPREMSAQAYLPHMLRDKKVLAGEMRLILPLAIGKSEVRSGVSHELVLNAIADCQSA
The experiment in a line: Inhibition constant for binding to Co2+ form of 3-dehydroquinate synthase (DHQ) purified from Escherichia coli. The method in brief: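 E. coli DHQ synthase, Co2+ form, purified with […] in all buffers from lysis onward. Assayed at rt in 50 mM MOPS pH 7.5 with […], 10 mM NAD+, 1 unit dehydroquinase, varied DAHP and inhibitor; 0.024 units enzyme added last. A234 increase followed. Ki from Dixon plots, or as half the I50 x-intercept at DAHP = Km ([…]).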

The target in data set [2] is T1, 3-dehydroquinate synthase. The experiment in a line: Inhibition constant for binding to Zn2+ form of 3-dehydroquinate synthase (DHQ) purified from Escherichia coli. The method in brief: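 E. coli DHQ synthase, Zn2+ form, purified with 75 mM ZnSO4 replacing CoCl2 in all buffers. Assayed at rt in 50 mM MOPS pH 7.5 with […] mM NAD+, 1 unit dehydroquinase, varied DAHP and inhibitor; 0.024 units enzyme added last. A234 increase followed. Ki from Dixon plots, or as half the I50 x-intercept at DAHP = Km ([…]).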

Substrate in data set [3]: Oc1ccccc1O
Nature of the data set: Kinetics expressed as Michaelis-Menten constant against Co2+ form of 3-dehydroquinate synthase purified from Escherichia coli. A digest of the protocol:
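Co2+-form enzyme from E. coli, with CoCl2 in all buffers from lysis through purification. Coupled assay in 50 mM MOPS pH 7.5 with CoCl2, NAD+, dehydroquinase (1 unit) and varying DAHP substrate. Equilibrated at rt, then started with 0.024 units synthase. Absorbance rise at 234 nm followed over time. Initial rates taken from linear least-squares fits of progress curves.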

Substrate in data set [4]: Oc1ccccc1O
The experiment in a line: Kinetics expressed as Michaelis-Menten constant against Zn2+ form of 3-dehydroquinate synthase purified from Escherichia coli. The method in brief: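 Zn2+-form enzyme from E. coli, purified with ZnSO4 replacing CoCl2 in every buffer from cell lysis onward. Coupled assay in 50 mM MOPS pH 7.5 with ZnSO4, NAD+, dehydroquinase (1 unit) and varying DAHP substrate. Equilibrated at rt, then started with 0.024 units synthase. Absorbance increase at 234 nm monitored. Initial rates from linear least-squares fits.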

For the molecule `O=C(O)c1cc(O)c(O)c(CCP(=O)(O)O)c1`, the inhibition constant Ki stood at 5 µM in data set [1] and 1.7 µM in data set [2].
For the molecule `O=C(O)c1ccc(O)c(O)c1` [PROTOCATECHUIC ACID], the inhibition constant Ki in data set [1] is 44 µM; in data set [2], 65 µM.
As for `O=C(O)c1cc(O)c(O)c(CP(=O)(O)O)c1`, the inhibition constant (Ki) was determined as 21 µM in data set [1] and 0.35 µM in data set [2].
As to `O=P(O)(O)CCc1cccc(O)c1O`, the results for the Ki in data set [1] and in data set [2] were 200 µM and 90 µM, respectively.
On to `Oc1ccccc1O` [CATECHOL], for which the Ki in data set [1] came out at 880 µM; in data set [2], 630 µM.

B1: 3-dehydroquinate synthase (Escherichia coli K-12), P07639 (protein)
chain: T1 sequence (P07639 whole entry)
For the molecule B1, the values for the Michaelis-Menten constant (Km) in data set [3] and in data set [4] were 18 µM and 16 µM, respectively.
